Measurements published in ChEMBL document CHEMBL2429791, “Preparation of asymmetric urea derivatives that target prostate-specific membrane antigen for SPECT imaging” (J Med Chem, 2013).

Assays:
[1] = target: T1, Glutamate carboxypeptidase 2 (Homo sapiens, UniProt Q04609); test: Displacement of [125I]-DCIT from PSMA in human LNCaP cells after 1 hr by gamma counting
[2] = target: T1, Glutamate carboxypeptidase 2; test: Binding affinity to PSMA in human LNCaP cells after 1 hr by gamma counting; format: cell-based
In short: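 LNCaP cells plated at 4 × 10⁵ cells/well and grown 48 h (37 °C/5% CO₂), then washed with RPMI 1640 containing 0.5% BSA. Saturation binding used ¹²⁵I-labelled ligand (specific activity 81.4 kBq/nmol), 1 h at 37 °C; nonspecific binding measured with 100 µM non-radioactive iodinated compound. Cells washed, lysed in 0.2 N NaOH, gamma-counted; Kd from Scatchard plots.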

Intestine = test: Biodistribution in intestine of C.B.-17/Icr […] Jcl mouse xenografted with human LNCAP and PC3 cells after 30 to 60 mins; format: ADME, organism-based; details: in vivo
Liver (Mus musculus) = test: Biodistribution in liver of C.B.-17/Icr […] Jcl mouse xenografted with human LNCAP and PC3 cells after 30 to 60 mins; details: in vivo
LNCaP [3] = test: Biodistribution in LNCAP cells in C.B.-17/Icr […] Jcl mouse xenografted with human LNCAP and PC3 cells after 30 to 60 mins; format: ADME, organism-based; details: in vivo
Kidney [4] = test: Biodistribution in kidney of C.B.-17/Icr […] Jcl mouse xenografted with human LNCAP and PC3 cells after 2 mins to 3 hrs; format: ADME, organism-based; details: in vivo
In short: (§1)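 ¹²⁵I-labelled tracer given iv by tail vein to mice (22–24 g) bearing LNCaP (left shoulder) and PC-3 (right shoulder) xenografts of about 5–10 mm, grown from 1–5 × 10⁶ cells in 1:1 Matrigel. n=4 per time point; decapitated at 2 min, 30 min, 1, 3, 6 h. Tissues weighed and counted; uptake as %ID/g, mean ± SD.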

Liver = test: Drug excretion in C.B.-17/Icr […] Jcl mouse liver xenografted with human LNCAP and PC3 cells; format: ADME, tissue-based; details: in vivo
LNCaP [5] = test: Biodistribution in LNCAP cells in C.B.-17/Icr +/+ Jcl mouse xenografted with human LNCAP and PC3 cells after 2 mins to 3 hrs; format: ADME, organism-based; details: in vivo
In short: as §1

Kidney [6] = test: Drug excretion in C.B.-17/Icr […] Jcl mouse kidney xenografted with human LNCAP and PC3 cells; format: ADME, tissue-based; details: in vivo
[7] = Distribution coefficient, log D of the compound; format: physicochemical; details: octanol/water
Blood = test: Biodistribution in blood of C.B.-17/Icr […] Jcl mouse xenografted with human LNCAP and PC3 cells after 30 mins; format: ADME, organism-based; details: in vivo, 0.5 h
PC-3 = test: Biodistribution in PC3 cells in C.B.-17/Icr +/+ Jcl mouse xenografted with human LNCAP and PC3 cells at 25.9 MBq, iv after 30 mins by SPECT/CT analysis in presence of 2-PMPA; format: ADME, organism-based; details: in vivo, 0.5 h
In short: (§2)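 Anaesthetised (2.5% isoflurane) LNCaP/PC-3 tumour-bearing mice (20–25 g), kept on a heating pad, given ¹²³I tracer (25.9 MBq in 0.10 mL saline) iv by tail vein, with or without 50 mg/kg 2-PMPA. Pinhole SPECT acquired over 30–64 min (159 keV ±10% window, 32 projections × 60 s, 360°), then CT; images reconstructed by 3D OSEM.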

LNCaP [8] = test: Biodistribution in LNCAP cells in C.B.-17/Icr +/+ Jcl mouse xenografted with human LNCAP and PC3 cells at 25.9 MBq, iv after 30 mins by SPECT/CT analysis; format: ADME, organism-based; details: in vivo, 0.5 h
In short: as §2

LNCaP [9] = test: Biodistribution in LNCAP cells in C.B.-17/Icr +/+ Jcl mouse xenografted with human LNCAP and PC3 cells at 25.9 MBq, iv after 30 mins by SPECT/CT analysis in presence of 2-PMPA; format: ADME, organism-based; details: in vivo, 0.5 h
In short: as §2

T1 sequence (Q04609 whole entry): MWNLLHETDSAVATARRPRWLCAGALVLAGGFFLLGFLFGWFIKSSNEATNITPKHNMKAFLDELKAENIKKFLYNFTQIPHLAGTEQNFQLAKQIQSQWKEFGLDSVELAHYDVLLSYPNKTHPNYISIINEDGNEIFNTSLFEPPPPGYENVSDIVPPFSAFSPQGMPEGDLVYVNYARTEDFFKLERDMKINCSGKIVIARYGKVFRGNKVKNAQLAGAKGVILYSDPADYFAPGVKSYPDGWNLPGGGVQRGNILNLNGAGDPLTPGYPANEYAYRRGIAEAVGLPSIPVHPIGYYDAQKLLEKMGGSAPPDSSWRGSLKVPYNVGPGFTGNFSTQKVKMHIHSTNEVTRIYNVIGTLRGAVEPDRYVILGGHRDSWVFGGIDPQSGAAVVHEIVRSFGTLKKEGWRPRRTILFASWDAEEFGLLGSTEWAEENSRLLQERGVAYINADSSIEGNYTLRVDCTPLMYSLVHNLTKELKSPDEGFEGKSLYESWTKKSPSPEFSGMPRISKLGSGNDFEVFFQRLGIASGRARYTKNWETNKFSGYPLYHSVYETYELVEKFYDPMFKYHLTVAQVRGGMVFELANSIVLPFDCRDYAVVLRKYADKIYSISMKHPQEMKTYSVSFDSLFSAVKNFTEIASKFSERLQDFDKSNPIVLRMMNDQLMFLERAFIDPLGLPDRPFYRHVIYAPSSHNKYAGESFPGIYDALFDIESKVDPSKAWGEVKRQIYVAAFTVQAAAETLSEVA

Structure (SMILES): O=C(O)CC[C@H](NC(=O)N[C@@H](CSC1CC(=O)N(CCCC[C@H](NC(=O)CNC(=O)c2cccc(I)c2)C(=O)O)C1=O)C(=O)O)C(=O)O (some centres undefined)
- Ki [1]: 4.97 nM

Structure (SMILES): O=C(O)CC[C@H](NC(=O)N[C@@H](CS)C(=O)O)C(=O)O
- Ki [1]: 376 nM

Structure (SMILES): CN1C(=O)CC(SC[C@H](NC(=O)N[C@@H](CCC(=O)O)C(=O)O)C(=O)O)C1=O (some centres undefined)
- Ki [1]: 62.1 nM

Structure (SMILES): O=C(O)CC[C@H](NC(=O)N[C@@H](CSC1CC(=O)N(CCCC[C@H](NC(=O)CCCNC(=O)c2cccc(I)c2)C(=O)O)C1=O)C(=O)O)C(=O)O (some centres undefined)
- Ki [1]: 2.95 nM

Structure (SMILES): O=C(O)CC[C@H](NC(=O)N[C@@H](CSC1CC(=O)N(CCCC[C@H](NC(=O)CNC(=O)c2ccccc2)C(=O)O)C1=O)C(=O)O)C(=O)O (some centres undefined)
- Ki [1]: 8.06 nM

Structure (SMILES): O=C(O)CC[C@H](NC(=O)N[C@@H](CSC1CC(=O)N(CCCCCNC(=O)CNC(=O)c2cccc(I)c2)C1=O)C(=O)O)C(=O)O (some centres undefined)
- Ki [1]: 7.91 nM

Structure (SMILES): O=C(O)CC[C@H](NC(=O)N[C@@H](CSC1CC(=O)N(CCCC[C@H](NC(=O)CCNC(=O)c2cccc(I)c2)C(=O)O)C1=O)C(=O)O)C(=O)O (some centres undefined)
- Ki [1]: 6.26 nM

Structure (SMILES): O=C(O)CC[C@H](NC(=O)N[C@@H](Cc1ccc(O)c([125I])c1)C(=O)O)C(=O)O
- Kd [2]: 143 nM

Structure (SMILES): O=C(O)CC[C@H](NC(=O)N[C@@H](CSC1CC(=O)N(CCCCCNC(=O)CNC(=O)c2cccc([125I])c2)C1=O)C(=O)O)C(=O)O (some centres undefined)
- Drug uptake (Intestine): Active
- Drug uptake (Liver (Mus musculus)): Active
- Drug uptake (LNCaP [3]): Active

Structure (SMILES): O=C(O)CC[C@H](NC(=O)N[C@@H](CCCCNCc1ccc([125I])cc1)C(=O)O)C(=O)O
- Drug uptake (Kidney [4]): Active
- Drug excretion (Liver): Not Active
- Drug uptake (LNCaP [5]): Active
- Kd [2]: 20.4 nM
- Drug excretion (Kidney [6]): Active
- logD [7]: -2.91
- Drug uptake (Blood): Active

Structure (SMILES): CNCC(=O)N[C@@H](CCCCN1C(=O)CC(SC[C@H](NC(=O)N[C@@H](CCC(=O)O)C(=O)O)C(=O)O)C1=O)C(=O)O (some centres undefined)
- Ki [1]: 94.8 nM

Structure (SMILES): O=C(O)CC[C@H](NC(=O)N[C@@H](CSC1CC(=O)N(CCCC[C@H](NC(=O)CNC(=O)c2cccc([123I])c2)C(=O)O)C1=O)C(=O)O)C(=O)O (some centres undefined)
- Drug uptake (PC-3): Not Active
- Drug uptake (LNCaP [8]): Active
- Drug uptake (LNCaP [9]): Not Active

Structure (SMILES): O=C(O)CC[C@H](NC(=O)N[C@@H](CSC1CC(=O)N(CCCC[C@H](NC(=O)c2cccc(I)c2)C(=O)O)C1=O)C(=O)O)C(=O)O (some centres undefined)
- Ki [1]: 2.79 nM

Structure (SMILES): O=C(O)CC[C@H](NC(=O)N[C@@H](CSC1CC(=O)N(CCCC[C@H](NC(=O)CCCCNC(=O)c2cccc(I)c2)C(=O)O)C1=O)C(=O)O)C(=O)O (some centres undefined)
- Ki [1]: 2.14 nM
